Activity calls are given as the source filed them. The calls are words filed in the database; no cut-off is given here.
What was measured:
B16-F10 [1] = test: Cytotoxicity against mouse B16F10 cells at 100 uM after 24 hrs by MTT assay relative to control; format: functional
Procedure, shortened: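 Single-concentration screen in which B16-F10 cells (1 × 10⁵) were exposed to 100 µM compound for 24 h. Viability was read by MTT, with control optical density set as 100%. Three experiments in triplicate, mean ± S.E.M.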

B16-F10 [2] = test: Induction of apoptosis in mouse B16F10 cells assessed as decrease in total glutathione level up to 100 uM after 24 hrs by glutathione reductase method; format: functional, cell-based
Procedure, shortened: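 About 3 × 10⁵ B16-F10 cells were treated with 0–100 µM compound for 24 h. A mitochondria-enriched fraction was prepared by centrifugation after homogenization in Tris-sucrose buffer and sonication. Total glutathione (GSH + GSSG) was assayed by the glutathione reductase/DTNB/NADPH method in phosphate buffer 100 mM pH 7.4. Absorbance at 412 nm was read every minute for 5 min against a GSH standard curve.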

B16-F10 [3] = test: Induction of apoptosis in mouse B16F10 cells assessed as decrease in ATP level after 24 hrs by bioluminescent assay; format: functional, cell-based
Procedure, shortened: (§1)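 Intracellular ATP was measured by luciferin–luciferase bioluminescence. About 3 × 10⁵ B16-F10 cells were exposed to 0–100 µM compound for 24 h, pelleted, and extracted with 1.25% trichloroacetic acid on ice for 30 min. Extracts were neutralized with Tris-acetate 1 M pH 7.5 and diluted 4-fold before reading. Three experiments in triplicate.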

B16-F10 [4] = test: Induction of apoptosis in mouse B16F10 cells assessed as DNA fragmentation at IC50 after 24 hrs by gel electrophoresis; format: functional, cell-based
Procedure, shortened: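 DNA ladder assay: 5 × 10⁵ B16-F10 cells were treated for 24 h with each compound at its cell-viability IC50 (DMSO 0.1% final). DNA was ethanol-precipitated, RNase A-treated at 37 °C for 1 h, run on 1.5% agarose and stained with ethidium bromide.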

B16-F10 [5] = test: Cytotoxicity against mouse B16F10 cells after 72 hrs by MTT assay; format: functional, cell-based; settings: B16-F10, 72 h
Procedure, shortened: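 MTT viability assay on B16-F10 cells seeded at 1 × 10⁴ cells/well. Compounds were dissolved in DMSO (0.1% final) and tested over 0–40 µM for 72 h at 37 °C in triplicate. MTT was added for 3 h and formazan dissolved in acidified isopropanol (HCl 0.04 M). Absorbance read at 540 nm. IC50 taken from concentration–response curves against untreated control.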

B16-F10 [6] = test: Induction of necrosis in mouse B16F10 cells assessed as alteration in ATP level up to 100 uM after 24 hrs by bioluminescent assay; format: functional, cell-based; procedure, shortened: as §1

O=C(/C=C/c1cccc2ccccc12)c1cccc(O)c1 was tested, and the Activity (B16-F10 [1]) was 97.7%, the Activity (B16-F10 [2]) was “Active” and the Activity (B16-F10 [3]) was “Dose-dependent effect”. For the same compound, the Activity (B16-F10 [4]) was “Active” and the IC50 (B16-F10 [5]) was 12 µM.
For O=C(/C=C/c1ccc2ccccc2c1)c1ccccc1O, the Activity (B16-F10 [1]) was “inactive”.
For COc1cc(OC)c(C(=O)/C=C/c2ccc([N+](=O)[O-])cc2)c(O)c1Br, the Activity (B16-F10 [1]) was “inactive”.
For COc1cc(O)c(C(=O)/C=C/c2cccc([N+](=O)[O-])c2)c(OC)c1, the Activity (B16-F10 [1]) was “inactive”.
COc1ccc(/C=C/C(=O)c2c(OC)cc(OC)c(Br)c2O)cc1 was tested, and the Activity (B16-F10 [1]) was “inactive”.
With COc1cc(O)c(C(=O)/C=C/c2cccc(Cl)c2)c(OC)c1 the Activity (B16-F10 [1]) was “inactive”.
In the case of COc1cc(OC)c(C(=O)/C=C/c2c(OC)cccc2OC)c(O)c1Br, the Activity (B16-F10 [1]) is reported as “inactive”.
For COc1cc(O)c(C(=O)/C=C/c2cccc3ccccc23)c(OC)c1, the Activity (B16-F10 [1]) was “inactive”.
With O=C(/C=C/c1cccc2ccccc12)c1ccccc1O the Activity (B16-F10 [1]) was 75.2%, the Activity (B16-F10 [2]) was “Active” and the Activity (B16-F10 [3]) was “Dose-dependent effect”. The Activity (B16-F10 [4]) was “Active” and the IC50 (B16-F10 [5]) was 17 µM.
In the case of CCCCOc1ccc(/C=C/C(=O)c2c(OC)cc(OC)c(Br)c2O)cc1, the Activity (B16-F10 [1]) is reported as “inactive”.
For COc1cc(OC)c(C(=O)/C=C/c2ccccc2C(=O)O)c(O)c1Br, the Activity (B16-F10 [1]) was 50%, the Activity (B16-F10 [6]) was “inactive” and the Activity (B16-F10 [4]) was “inactive”. It also gave an IC50 (B16-F10 [5]) of 30 µM.
In the case of COc1cc(OC)c(C(=O)/C=C/c2ccccc2Cl)c(O)c1Br, the Activity (B16-F10 [1]) is reported as “inactive”.
COc1cc(C(=O)/C=C/c2ccc3ccccc3c2)ccc1O was tested, and the Activity (B16-F10 [1]) was “inactive”.
